Test results: paper PMC3822732 (Journal of Cellular and Molecular Medicine, 2009)
Like-named read-outs stand apart in the source and are kept apart here.

Tests used:
[1] = biological target: LRP-1 (Homo sapiens) (UniProt Q07954); settings: cited from earlier work
[2] = system: bovine brain capillary endothelial cell monolayers; settings: cited from earlier work
[3] = system: RBE4 cells; experiment: [125I]-Angiopep-2 uptake assay in brain endothelial cells; type: cell-based, rat; settings: [125I]-Angiopep-2 100 nM; poly-L-lysine 350 μg/ml, protamine 40 μg/ml
How it was run: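 RBE4 brain endothelial cells were grown on collagen I in α-MEM/Ham's F-12 (1:1) with 10% heat-inactivated FCS, G418 and bFGF, seeded at 5 × 10⁴ cells/well and fed 3 days. Subconfluent cells in Ringer/HEPES pH 7.4 took up the tracer for 2 min at 37°C with a polycation, ± unlabelled peptide. Cells were lysed in 0.3 M NaOH and gamma counted, with unlabelled-cell background subtracted, in quadruplicate.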

[4] = after in situ perfusion; cited from earlier work
[5] = Immunohistochemical detection of Angiopep-2 in brain with anti-Angiopep-2 pAb; settings: mice, 20 mg/kg tail vein, 60 min uptake, cold saline perfusion
[6] = system: endothelial cells; experiment: Endothelial cells exposed to Angiopep-2; type: cell-based; settings: data not shown
[7] = in situ brain perfusion; cited from earlier work
[8] = biological target: LRP-1 (Homo sapiens) (UniProt Q07954); settings: cited from earlier work; remark: listed apart in the source
[9] = biological target: LRP-1; settings: read-out: Affinity for LRP-1; in other cell types; cited from earlier work
[10] = cited from earlier work

Sequence of LRP-1 (Homo sapiens) (Q07954 20-4544): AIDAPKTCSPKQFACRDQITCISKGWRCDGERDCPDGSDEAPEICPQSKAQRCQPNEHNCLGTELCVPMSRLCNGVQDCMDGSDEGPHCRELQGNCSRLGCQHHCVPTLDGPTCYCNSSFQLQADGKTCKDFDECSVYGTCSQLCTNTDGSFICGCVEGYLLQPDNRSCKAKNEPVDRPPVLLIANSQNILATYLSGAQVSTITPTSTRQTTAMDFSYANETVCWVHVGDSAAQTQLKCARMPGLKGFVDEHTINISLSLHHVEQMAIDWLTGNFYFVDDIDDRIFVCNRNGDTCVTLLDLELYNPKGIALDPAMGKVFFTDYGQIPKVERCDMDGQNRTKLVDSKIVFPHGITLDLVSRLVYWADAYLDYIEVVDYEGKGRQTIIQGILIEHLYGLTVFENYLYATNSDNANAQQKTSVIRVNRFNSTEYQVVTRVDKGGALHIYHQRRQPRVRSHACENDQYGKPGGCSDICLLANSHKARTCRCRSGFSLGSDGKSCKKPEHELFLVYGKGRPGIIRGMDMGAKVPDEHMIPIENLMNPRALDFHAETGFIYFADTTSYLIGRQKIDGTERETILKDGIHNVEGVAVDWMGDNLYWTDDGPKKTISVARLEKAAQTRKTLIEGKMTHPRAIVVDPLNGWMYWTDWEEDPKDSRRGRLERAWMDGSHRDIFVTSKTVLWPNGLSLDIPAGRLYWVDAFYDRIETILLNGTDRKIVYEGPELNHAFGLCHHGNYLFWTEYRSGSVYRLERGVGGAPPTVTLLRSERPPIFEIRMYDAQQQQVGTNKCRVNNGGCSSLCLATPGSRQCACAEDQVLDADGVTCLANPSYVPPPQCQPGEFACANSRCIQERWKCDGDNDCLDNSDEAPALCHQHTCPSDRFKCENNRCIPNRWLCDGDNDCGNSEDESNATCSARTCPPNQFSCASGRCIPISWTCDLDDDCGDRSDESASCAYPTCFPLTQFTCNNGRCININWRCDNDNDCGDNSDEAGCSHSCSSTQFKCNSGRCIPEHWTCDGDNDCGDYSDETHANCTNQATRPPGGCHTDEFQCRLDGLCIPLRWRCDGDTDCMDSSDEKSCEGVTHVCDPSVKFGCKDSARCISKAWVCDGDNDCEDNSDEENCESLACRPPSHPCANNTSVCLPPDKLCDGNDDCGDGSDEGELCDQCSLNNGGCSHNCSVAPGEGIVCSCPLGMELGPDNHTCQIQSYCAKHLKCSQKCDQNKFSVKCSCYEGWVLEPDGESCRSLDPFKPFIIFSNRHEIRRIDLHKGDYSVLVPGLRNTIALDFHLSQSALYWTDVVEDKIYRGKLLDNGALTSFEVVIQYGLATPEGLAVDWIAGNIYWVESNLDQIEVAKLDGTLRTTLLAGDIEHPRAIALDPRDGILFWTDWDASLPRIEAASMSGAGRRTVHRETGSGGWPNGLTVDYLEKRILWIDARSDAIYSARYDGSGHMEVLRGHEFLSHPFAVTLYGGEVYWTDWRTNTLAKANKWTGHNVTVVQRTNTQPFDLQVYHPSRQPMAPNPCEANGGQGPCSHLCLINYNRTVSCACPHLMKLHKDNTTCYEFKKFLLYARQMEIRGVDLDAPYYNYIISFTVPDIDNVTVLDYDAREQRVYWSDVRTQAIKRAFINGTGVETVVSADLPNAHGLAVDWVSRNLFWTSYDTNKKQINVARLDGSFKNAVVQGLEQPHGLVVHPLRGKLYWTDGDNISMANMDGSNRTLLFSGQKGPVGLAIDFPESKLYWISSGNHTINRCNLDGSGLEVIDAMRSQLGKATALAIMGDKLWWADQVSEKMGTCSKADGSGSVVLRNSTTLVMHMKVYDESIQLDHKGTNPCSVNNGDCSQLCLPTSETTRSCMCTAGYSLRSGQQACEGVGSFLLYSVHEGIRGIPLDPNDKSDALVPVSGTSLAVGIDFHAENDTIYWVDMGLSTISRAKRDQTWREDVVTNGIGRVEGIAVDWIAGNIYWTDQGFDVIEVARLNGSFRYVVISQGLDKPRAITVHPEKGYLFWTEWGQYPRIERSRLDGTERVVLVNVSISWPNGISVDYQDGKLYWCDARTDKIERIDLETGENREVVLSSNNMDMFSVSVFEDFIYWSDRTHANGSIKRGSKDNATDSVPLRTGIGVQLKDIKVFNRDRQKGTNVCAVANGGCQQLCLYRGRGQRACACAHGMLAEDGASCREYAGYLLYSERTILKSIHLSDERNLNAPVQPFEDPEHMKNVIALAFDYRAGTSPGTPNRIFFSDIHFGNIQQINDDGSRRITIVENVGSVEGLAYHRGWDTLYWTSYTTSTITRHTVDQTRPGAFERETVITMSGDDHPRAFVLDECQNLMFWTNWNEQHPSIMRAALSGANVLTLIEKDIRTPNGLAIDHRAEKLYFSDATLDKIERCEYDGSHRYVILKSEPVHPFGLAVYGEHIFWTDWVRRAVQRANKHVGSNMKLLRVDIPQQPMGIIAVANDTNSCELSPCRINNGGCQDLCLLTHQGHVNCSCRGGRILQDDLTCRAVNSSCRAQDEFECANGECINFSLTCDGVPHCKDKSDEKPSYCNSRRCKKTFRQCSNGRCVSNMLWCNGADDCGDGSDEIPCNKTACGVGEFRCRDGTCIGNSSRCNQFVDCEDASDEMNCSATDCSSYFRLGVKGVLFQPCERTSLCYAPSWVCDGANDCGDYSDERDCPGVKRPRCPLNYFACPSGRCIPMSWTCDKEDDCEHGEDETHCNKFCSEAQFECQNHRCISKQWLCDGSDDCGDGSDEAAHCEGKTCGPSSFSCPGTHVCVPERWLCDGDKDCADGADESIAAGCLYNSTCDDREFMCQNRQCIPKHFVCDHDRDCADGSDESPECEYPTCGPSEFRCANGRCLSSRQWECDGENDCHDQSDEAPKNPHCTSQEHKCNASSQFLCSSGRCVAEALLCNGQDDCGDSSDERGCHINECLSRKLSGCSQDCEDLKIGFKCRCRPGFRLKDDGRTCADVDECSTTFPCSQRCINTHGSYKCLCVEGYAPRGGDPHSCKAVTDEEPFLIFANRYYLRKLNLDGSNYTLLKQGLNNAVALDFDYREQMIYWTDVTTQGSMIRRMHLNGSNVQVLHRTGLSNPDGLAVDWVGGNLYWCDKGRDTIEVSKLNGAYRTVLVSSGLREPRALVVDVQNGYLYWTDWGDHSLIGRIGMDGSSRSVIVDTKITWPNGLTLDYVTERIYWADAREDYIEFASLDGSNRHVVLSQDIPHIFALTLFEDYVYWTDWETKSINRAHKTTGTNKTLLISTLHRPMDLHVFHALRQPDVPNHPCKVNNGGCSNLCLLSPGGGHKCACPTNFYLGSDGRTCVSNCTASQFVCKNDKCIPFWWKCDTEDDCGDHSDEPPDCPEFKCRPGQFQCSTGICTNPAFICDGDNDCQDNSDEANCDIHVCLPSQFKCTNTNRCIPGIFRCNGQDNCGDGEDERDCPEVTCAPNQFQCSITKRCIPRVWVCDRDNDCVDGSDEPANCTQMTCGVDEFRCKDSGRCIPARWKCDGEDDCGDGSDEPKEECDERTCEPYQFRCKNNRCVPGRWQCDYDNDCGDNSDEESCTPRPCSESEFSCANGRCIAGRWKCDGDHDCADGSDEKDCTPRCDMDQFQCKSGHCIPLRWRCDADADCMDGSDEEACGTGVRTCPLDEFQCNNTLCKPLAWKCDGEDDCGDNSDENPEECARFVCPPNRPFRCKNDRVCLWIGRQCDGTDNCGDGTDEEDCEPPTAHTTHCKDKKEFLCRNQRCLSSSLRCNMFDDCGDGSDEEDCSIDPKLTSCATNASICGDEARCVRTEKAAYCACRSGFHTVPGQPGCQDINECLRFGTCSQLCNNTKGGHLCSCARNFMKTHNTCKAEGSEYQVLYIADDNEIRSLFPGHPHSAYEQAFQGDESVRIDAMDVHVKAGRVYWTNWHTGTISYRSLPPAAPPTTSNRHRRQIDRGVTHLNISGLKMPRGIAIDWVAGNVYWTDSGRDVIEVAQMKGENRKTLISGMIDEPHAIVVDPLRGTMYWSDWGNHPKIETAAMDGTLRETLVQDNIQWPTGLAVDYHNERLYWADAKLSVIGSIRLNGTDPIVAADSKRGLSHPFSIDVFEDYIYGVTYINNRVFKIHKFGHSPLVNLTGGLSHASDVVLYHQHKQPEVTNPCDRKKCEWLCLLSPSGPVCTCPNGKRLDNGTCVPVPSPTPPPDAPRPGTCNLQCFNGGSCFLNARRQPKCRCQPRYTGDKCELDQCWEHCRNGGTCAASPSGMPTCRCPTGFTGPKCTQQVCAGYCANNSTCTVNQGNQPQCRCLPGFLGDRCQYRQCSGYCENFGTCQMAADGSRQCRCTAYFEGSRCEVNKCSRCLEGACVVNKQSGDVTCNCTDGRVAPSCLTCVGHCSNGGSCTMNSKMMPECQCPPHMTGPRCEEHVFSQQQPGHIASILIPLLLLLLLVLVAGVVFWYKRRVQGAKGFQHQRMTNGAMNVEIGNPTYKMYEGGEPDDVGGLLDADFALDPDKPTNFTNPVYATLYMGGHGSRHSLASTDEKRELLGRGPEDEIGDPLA
Sequence of receptor-associated protein (RAP) (P30533 35-357): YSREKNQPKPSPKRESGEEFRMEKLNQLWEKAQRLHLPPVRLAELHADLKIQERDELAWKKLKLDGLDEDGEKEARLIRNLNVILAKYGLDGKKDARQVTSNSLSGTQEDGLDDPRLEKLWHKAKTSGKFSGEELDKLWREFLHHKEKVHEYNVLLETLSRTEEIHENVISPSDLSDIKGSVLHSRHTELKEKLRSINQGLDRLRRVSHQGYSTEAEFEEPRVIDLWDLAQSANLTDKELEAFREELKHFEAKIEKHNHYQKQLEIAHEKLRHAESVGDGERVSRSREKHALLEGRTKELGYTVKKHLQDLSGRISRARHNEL

Substance: α2-macroglobulin (from UniProt P01023)
- Kd [1]: 2 nM

Substance: TFFYGGSRGRRNNFRTEEY [Angiopep-7]
- In vitro BBB transcytosis [2]: did not exhibit in vitro transcytosis

Substance: poly-L-lysine
- Inhibition of [125I]-Angiopep-2 uptake into RBE4 cells [3]: 69%

Substance: protamine
- Inhibition of [125I]-Angiopep-2 uptake into RBE4 cells [3]: 79%

Substance: TFFYGGSRGKRNNFKTEEY [Angiopep-2]
- Apparent distribution volume in brain parenchyma vs transferrin [4]: greater apparent distribution volume in brain parenchyma than transferrin
- In vitro BBB transcytosis [2]: high BBB transcytosis in vitro
- Immunohistochemical detection in brain after IV bolus injection [5]: present in the brain parenchyma
- Effect of exposure to Angiopep-2 on endothelial cells [6]: unaffected
- Permeability of the BBB to inulin in the presence of Angiopep-2 [7]: unaffected

Substance: receptor-associated protein (RAP) (from UniProt P30533)
- Kd [8]: 2 nM

Substance: α2-macroglobulin: LRP-1 ligand
- Kd [9]: ~2 nM

Substance: poly-L-glutamine
- Inhibition of [125I]-Angiopep-2 uptake into RBE4 cells [3]: unaffected

Substance: RAP: receptor-associated protein, an LRP ligand
- Kd [9]: ~2 nM

Substance: Cy5.5
- Passage of free dye across the BBB [10]: does not cross the BBB
